# Compound activity (PubChem)
# Shown are actives, neighbours in structure and some others; about 0.99% of the full set was active somewhere.
# Tn6 DDE FP: inhibitors of Tn6 peptide binding to fibrin DD(E), primary screen, biochemical, fluorescence polarization, human fibrin, Tn6 probe; Fibrinogen beta chain (Homo sapiens), P02675; Fibrin DD(E) TRITC-Tn6 fluorescence polarization displacement; inhibition, % at 8.3 µM; actives 0.21% (n = 370,000);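 active = inhibition above a per-campaign cutoff: mean of compounds within control limits plus 3 SD, cut at about 15% in these data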
# DDE Tn7 FP inh: inhibitors of Tn7 peptide binding to fibrin DD(E), primary screen, biochemical, fluorescence polarization, human fibrin, Tn7 probe. Fibrinogen beta chain (Homo sapiens), P02675. FP displacement of FITC-Tn7 peptide from fibrin DD(E); 0% = median of compound wells per plate. AID 720508, 2013. inhibition, % at 8.3 µM. actives 0.13% (n = 370,000);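 active = inhibition above the mean of compounds falling within the control limits plus 3 SD of them, cut at about 14% in these data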
#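 Test system – human fibrin DD(E) · Times – 10 min preincubation, 3 h with tracer, room temperature · Detection – fluorescence polarization of the labelled Tn7 tracer · Measure – percent inhibition normalized to high-control wells · Benchmarks – high control wells with 10 µM unlabelled Aha-Tn7 peptide (full inhibition) · Repeats – singlicate testing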
# Insulin prom up: insulin promoter activators in MIN6 cells, imaging, high-content screening, mouse beta cells; actives 0.3% (n = 190,000); z-score at 5 µM; AID 1625, 2009; MIN6 insulin promoter-GFP reporter; hits give high values;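 active = z-score above 3 at 5 µM with at least 500 cells counted in the well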
# ABCG2 inh: ABCG2 efflux pump inhibitors, primary screen, multiplex with ABCB1, IgMXP3 cells, flow cytometry; Broad substrate specificity ATP-binding cassette transporter ABCG2 (Homo sapiens), Q9UNQ0; AID 1325, 2008; inhibition, % at 6.6 µM; actives 0.1% (n = 190,000); JC-1 efflux;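 active = inhibition above 80%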
#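 Assay system – ABCG2 IgMXP3 and barcoded ABCB1 CCRF-Adr cell mix · Input – 3 million cells/mL in well · Reagent – JC-1 fluorescent substrate · Compound – single test compound dose, 6.6 µM final · Timing – 10 min exposure at 25 °C with rotation, no wash · Detection – flow cytometry of retained JC-1 fluorescence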
# GRK2 aptamer HTS: compounds blocking aptamer binding on GRK2 – biochemical, human GRK2, bead flow cytometry, HTS, primary screen; FAM-aptamer displacement from GRK2; inhibition of aptamer binding, % at 10 µM; AID 488847, 2010; Beta-adrenergic receptor kinase 1 (Homo sapiens), P25098; actives 0.59% (n = 330,000);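 active = inhibition of aptamer binding above 40%, roughly 3 SD of noise, on plates passing a quality check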;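 also: median bead fluorescence of bound FAM aptamer so fluorescent compounds give negative values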
# ABCB1 inh: ABCB1 efflux pump inhibitors, primary screen, cell-based, multiplex, flow cytometry, ABCG2 counter-screen; actives 0.067% (n = 190,000); inhibition, % at 6.6 µM; CCRF-Adr cells, JC-1 efflux; ATP-dependent translocase ABCB1 (Homo sapiens), P08183; in the data active = inhibition above about 40%;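 also: higher value means more JC-1 retained so stronger ABCB1 efflux block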
# Target sequence (P08183 whole entry, looked up): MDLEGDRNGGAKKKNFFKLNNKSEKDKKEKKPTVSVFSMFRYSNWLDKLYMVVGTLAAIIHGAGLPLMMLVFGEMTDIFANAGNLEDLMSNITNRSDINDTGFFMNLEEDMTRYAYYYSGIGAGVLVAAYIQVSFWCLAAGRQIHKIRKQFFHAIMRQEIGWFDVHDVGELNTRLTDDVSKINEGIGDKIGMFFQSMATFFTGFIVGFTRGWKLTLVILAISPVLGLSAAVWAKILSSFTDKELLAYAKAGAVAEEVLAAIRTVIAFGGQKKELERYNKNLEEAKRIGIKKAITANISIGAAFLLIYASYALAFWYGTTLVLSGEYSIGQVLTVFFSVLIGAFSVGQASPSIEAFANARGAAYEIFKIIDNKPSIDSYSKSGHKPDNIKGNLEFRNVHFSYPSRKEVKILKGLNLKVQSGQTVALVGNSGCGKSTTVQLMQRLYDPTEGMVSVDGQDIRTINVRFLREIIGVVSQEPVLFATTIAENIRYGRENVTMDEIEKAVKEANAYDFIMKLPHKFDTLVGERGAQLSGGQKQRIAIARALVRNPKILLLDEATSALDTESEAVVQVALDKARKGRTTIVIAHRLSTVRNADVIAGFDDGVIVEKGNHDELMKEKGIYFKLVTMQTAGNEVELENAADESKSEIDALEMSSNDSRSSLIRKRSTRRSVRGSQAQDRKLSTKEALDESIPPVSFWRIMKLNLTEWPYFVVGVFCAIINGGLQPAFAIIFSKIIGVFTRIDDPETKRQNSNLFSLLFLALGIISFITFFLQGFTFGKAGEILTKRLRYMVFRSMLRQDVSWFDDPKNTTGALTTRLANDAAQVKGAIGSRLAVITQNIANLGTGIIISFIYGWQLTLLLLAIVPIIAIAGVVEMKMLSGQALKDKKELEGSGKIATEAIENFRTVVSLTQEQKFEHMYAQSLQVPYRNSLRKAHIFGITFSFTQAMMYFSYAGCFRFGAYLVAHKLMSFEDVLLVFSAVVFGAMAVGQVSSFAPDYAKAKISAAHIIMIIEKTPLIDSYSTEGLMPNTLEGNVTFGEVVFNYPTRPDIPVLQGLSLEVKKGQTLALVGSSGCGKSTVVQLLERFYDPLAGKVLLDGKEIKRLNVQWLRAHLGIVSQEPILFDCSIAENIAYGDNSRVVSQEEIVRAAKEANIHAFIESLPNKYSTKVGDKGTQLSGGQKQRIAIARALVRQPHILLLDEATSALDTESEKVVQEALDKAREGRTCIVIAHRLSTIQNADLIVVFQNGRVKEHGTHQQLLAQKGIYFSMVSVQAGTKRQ
# DDE Tn6 FP ctr: DD(E)-Tn6 binding inhibition, counter-screen; shares compounds with Tn6 DDE FP; Fibrin DD(E), TRITC-Tn6 fluorescence polarization displacement; 0% = median of compound wells, not DMSO; inhibition, % at 8.3 µM; actives 2% (n = 680); AID 720621;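 active = inhibition above the mean of test compounds lying between the control limits plus 3 SD of those, cut at about 14% in these data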
# Tn6 DDE conf: inhibitors of Tn6 peptide binding to fibrin DD(E), confirmation, biochemical, fluorescence polarization, human fibrin, Tn6 probe | FP displacement of TRITC-Tn6 peptide from DD(E); 0% = per-plate median of test wells | actives 10% (n = 680) | inhibition, % at 8.3 µM | AID 720631, 2013 | shares compounds with Tn6 DDE FP;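 active = inhibition above the mean of compounds lying within the control limits plus 3 SD, cut at about 16% in these data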
# A number is an active result; n = inactive; x = no result given; ! = not active in a repeat.
SMILES,Tn6 DDE FP,DDE Tn7 FP inh,Insulin prom up,ABCG2 inh,GRK2 aptamer HTS,ABCB1 inh,DDE Tn6 FP ctr,Tn6 DDE conf
C[n+]1cc2c3c(ccc2c2ccc4cc5c(cc4c21)OCO5)OCO3,27,n,x,x,x,x,n,20
N=c1c2c(-c3ccccc3)c(-c3ccccc3)n(Cc3ccccc3)c2ncn1C1CCOCC1,n,n,x,x,x,x,x,x
Fc1cccc(Cl)c1Cn1ncc2ccccc21,n,n,x,x,n,x,x,x
CCCCCCCCN1C(=O)[C@@H](CC(=O)N2CCOCC2)C[C@@]2(C(=O)OC)C1=C[C@H](C1CCCC1)O[C@@H]2C,n,n,x,x,x,x,x,x
CCC1CCCCN1CCCNC(=O)Cn1ncc2c([nH]c3ccc(C)cc32)c1=O (centres undefined),x,x,x,x,n,x,x,x
Oc1ccc(C[C@@H]2CNCCN2CCc2cc(C(F)(F)F)cc(C(F)(F)F)c2)cc1,n,n,x,x,n,x,x,x
O=C(NCC1CCN(C(=O)C(=O)c2cc3ccccc3o2)CC1)c1ccc2c(c1)OCO2,n,n,x,x,x,x,x,x
CC1(C)N=C(N)N=C(N)N1c1cccc(C#N)c1,16,n,x,x,x,x,n,n
NS(=O)(=O)c1ccc(Nc2ccc3cc(S(=O)(=O)N4CCCCC4)ccc3n2)cc1,36,n,x,x,n,x,n,n
CCC(C)NC(=O)CN1C(=O)C2CCCCN2C(=O)c2ccccc21 (centres undefined),n,n,x,x,x,x,x,x
O=C(CSc1nc2ccccc2[nH]1)Nc1nc(-c2ccc(Br)cc2)cs1,41,n,n,n,n,n,n,n
COc1ccc(S[C@]2(C(=O)NC3CC3)CC(=O)N[C@@H]2c2ccc(OC)cc2)cc1,n,n,x,x,x,x,x,x
Cc1cc2ncc(S(=O)(=O)C(C)(C)C)c(N)n2n1,17,n,n,n,n,n,n,n
CC1(C(=O)NS(=O)(=O)c2cccs2)CCN1C(=O)CCc1ccc(Cl)cc1Cl (centres undefined),17,n,x,x,x,x,n,n
Clc1ccc([C@H]2OC[C@@]3(CNC4CCCCC4)CS[C@H](c4ccc(Cl)cc4)N23)cc1,n,n,x,x,x,x,x,x
O=S(=O)(Nc1cccc(-c2cn3cccnc3n2)c1)c1ccc(-c2ccccc2)cc1,20,n,x,n,n,n,n,n
CCC(c1nnnn1-c1ccc2c(c1)OCCO2)N1CCN(c2ncccc2C(F)(F)F)CC1 (centres undefined),15!,n,x,x,x,x,n,n
Cc1nn(-c2ccccc2)c2sc(C(=O)NCc3ccc(F)cc3)cc12,32,n,x,x,x,x,n,n
CC1(C)CC(=O)C2=C(C1)N1C(=C(C#N)C2c2ccccc2Cl)N=C(N)c2ccccc21 (centres undefined),17,n,n,n,n,n,n,n
CC(C)C[C@@H]1COc2cccc(F)c2S(=O)(=O)N1C,n,n,x,x,x,x,x,x
O=C(Nc1ccccc1N1CCCC1)c1ccc(Cl)cc1Cl,16,n,n,n,n,n,n,n
COc1ccc(N2CCN(CCNS(=O)(=O)c3ccc(F)cc3)CC2)cc1,n,n,x,x,x,x,x,x
O=C(NC(=S)Nc1ccccc1)c1cc(-c2ccccc2)nc2ccccc12,21,n,n,n,n,n,n,n
c1ccc(Oc2ccccc2-c2cc(NCCc3cccnc3)n3nccc3n2)cc1,17,n,x,x,x,x,n,n
Cc1cc(C)nc(SCC(=O)NCc2ccco2)n1,n,n,n,n,n,n,x,x
